The record followed here is ChEMBL document CHEMBL5674869, “The Histone Methyltransferase Inhibitor A-366 Uncovers a Role for G9a/GLP in the Epigenetics of Leukemia” (PLoS One, 2015).

The structures appear in SMILES notation. Calls of active or inactive are those of the source. No cut-off for these calls is given here. Some results are limits rather than exact numbers.

The target of experiment [1] is T1, Histone-lysine N-methyltransferase EHMT2 (Homo sapiens) (UniProt Q96KQ7).
T1 sequence (whole entry): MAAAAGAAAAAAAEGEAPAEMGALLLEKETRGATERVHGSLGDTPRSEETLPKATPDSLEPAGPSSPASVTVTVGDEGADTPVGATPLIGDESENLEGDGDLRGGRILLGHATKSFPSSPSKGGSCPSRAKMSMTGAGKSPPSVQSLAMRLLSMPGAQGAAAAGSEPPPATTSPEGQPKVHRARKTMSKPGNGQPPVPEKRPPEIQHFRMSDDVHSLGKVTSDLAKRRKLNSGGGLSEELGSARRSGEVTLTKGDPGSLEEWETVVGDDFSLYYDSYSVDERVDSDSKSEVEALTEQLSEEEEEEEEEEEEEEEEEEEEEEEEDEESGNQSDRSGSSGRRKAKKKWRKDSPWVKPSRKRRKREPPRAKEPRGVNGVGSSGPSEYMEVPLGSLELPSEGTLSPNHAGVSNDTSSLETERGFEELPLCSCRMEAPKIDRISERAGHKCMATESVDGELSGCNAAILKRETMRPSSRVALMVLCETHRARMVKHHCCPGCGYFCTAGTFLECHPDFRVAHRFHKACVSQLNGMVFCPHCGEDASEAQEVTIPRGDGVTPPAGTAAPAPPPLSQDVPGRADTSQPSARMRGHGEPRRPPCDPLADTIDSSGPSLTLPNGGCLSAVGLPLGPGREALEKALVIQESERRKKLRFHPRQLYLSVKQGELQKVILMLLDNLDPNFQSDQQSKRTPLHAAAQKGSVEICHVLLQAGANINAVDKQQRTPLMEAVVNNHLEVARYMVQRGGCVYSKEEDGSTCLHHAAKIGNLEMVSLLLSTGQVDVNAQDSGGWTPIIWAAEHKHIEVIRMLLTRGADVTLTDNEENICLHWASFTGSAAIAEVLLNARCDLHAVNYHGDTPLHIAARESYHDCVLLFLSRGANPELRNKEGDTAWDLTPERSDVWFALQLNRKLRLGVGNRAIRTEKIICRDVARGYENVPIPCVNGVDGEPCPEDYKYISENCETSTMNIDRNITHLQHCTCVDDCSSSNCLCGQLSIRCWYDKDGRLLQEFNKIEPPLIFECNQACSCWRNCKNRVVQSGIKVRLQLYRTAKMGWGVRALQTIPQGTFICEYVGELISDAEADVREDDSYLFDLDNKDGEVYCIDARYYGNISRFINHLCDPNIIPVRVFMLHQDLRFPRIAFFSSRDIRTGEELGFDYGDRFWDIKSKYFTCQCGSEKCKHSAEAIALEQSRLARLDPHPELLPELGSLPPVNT
Nature of the experiment: Inhibition of G9a in human PC-3 cells assessed as decrease in total H3 levels at 10 uM by In cell Western assay. It is filed as cell-based. The method in brief: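 PC-3 cells (5,000/well) adhered overnight, then treated in triplicate with DMSO or compound over a concentration range for 72 h at 37 °C, 5% CO2. Cells fixed in 3% formaldehyde, blocked in 1% BSA and co-stained 4 h for H3K9me2 (1:500) and total H3 (1:1000). Fluorescent secondaries read by Odyssey: 800 nm H3K9me2, 700 nm total H3.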

Experiment [2] concerns the target T1, Histone-lysine N-methyltransferase EHMT2 (Homo sapiens). Put plainly: Inhibition of G9a in human MCF7 cells assessed as decrease in […] levels at 0.3 to 3 uM after 72 hrs by Western blot analysis. It is filed as cell-based. The note with it: dose 0.3-3 µM.
The test system of a further experiment is MOLT-16. Nature of the experiment: Antiproliferative activity against human MOLT-16 cells at EC50 after 5 days by Cell-Titer-Glo assay. It is filed as functional, cell-based. The conditions noted are these: time 5.0 day. Summed up: (§1)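 ATCC tumor lines were grown in their recommended media with 10% FBS and STR-authenticated. Cells were exposed to compound for the stated number of days. Viable cells were read by CellTiter-Glo endpoint. Inhibition was the ratio of treated to untreated wells, with cell-free wells set as 100% inhibition. The EC50 was taken from the dose response.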

The next experiment has as its system RPMI-8226. Nature of the experiment: Antiproliferative against human RPMI-8226 cells after 5 days by Cell-Titer Glo assay. The conditions noted are these: RPMI-8226, 120 h. Format: functional, cell-based. The method in brief: as §1
Another experiment deals with OPM-2. Put plainly: Antiproliferative against human OPM-2 cells after 5 days by Cell-Titer Glo assay. It is filed as functional, cell-based. The conditions noted are these: OPM-2, 120 h. Summed up:
as §1

The test system of the next experiment is L-363. Nature of the experiment: Antiproliferative against human L-363 cells after 5 days by Cell-Titer Glo assay. The conditions noted are these: L-363, 120 h. It is filed as functional, cell-based. Summed up:
as §1

In the next experiment the test system is KMS-11. Put plainly: Antiproliferative against human KMS-11 cells after 5 days by Cell-Titer Glo assay. It is filed as functional, cell-based. The note with it: KMS-11, 120 h. The method in brief: as §1
The subject of a further experiment is Kasumi 1. Nature of the experiment: Antiproliferative against human Kasumi-1 cells after 5 days by Cell-Titer Glo assay. It is filed as functional, cell-based. The conditions noted are these: Kasumi 1, 120 h. The method in brief:
as §1

The test system of another experiment is HL-60. Nature of the experiment: Antiproliferative against human HL-60 cells after 5 days by Cell-Titer Glo assay. The conditions noted are these: HL-60, 120 h. Format: functional, cell-based. The method in brief:
as §1

The subject of a further experiment is NCI-H929. Put plainly: Antiproliferative against human NCI-H929 cells after 5 days by Cell-Titer Glo assay. It is filed as functional, cell-based. The conditions noted are these: NCI-H929, 120 h. The method in brief: as §1
For the next experiment, the system named is MV4-11. Put plainly: Antiproliferative against human MV4-11 cells after 5 days by Cell-Titer Glo assay. It is filed as functional, cell-based. The note with it: MV4-11, 120 h. Summed up:
as §1

The next experiment deals with HT-1080. Put plainly: Antiproliferative against human HT-1080 cells after 5 days by Cell-Titer Glo assay. The note with it: HT-1080, 120 h. It is filed as functional, cell-based. The method in brief:
as §1

The next experiment has as its system DU-145. Put plainly: Antiproliferative against human DU-145 cells after 5 days by Cell-Titer Glo assay. It is filed as functional, cell-based. The note with it: DU-145, 120 h. Summed up: as §1
For a further experiment, the system named is LN-229. Put plainly: Antiproliferative against human LN-229 cells after 5 days by Cell-Titer Glo assay. Format: functional, cell-based. The note with it: LN-229, 120 h. The method in brief:
as §1

Another experiment concerns LNCaP. Nature of the experiment: Antiproliferative against human LNCaP cells after 5 days by Cell-Titer Glo assay. It is filed as functional, cell-based. The note with it: 120 h. The method in brief:
as §1

For another experiment, the system named is SK-BR-3. Put plainly: Antiproliferative against human SK-BR-3 cells after 5 days by Cell-Titer Glo assay. It is filed as functional, cell-based. The note with it: SK-BR-3, 120 h. Summed up:
as §1

For another experiment, the system named is NCI-H2009. Nature of the experiment: Antiproliferative against human NCI-H2009 cells after 5 days by Cell-Titer Glo assay. It is filed as functional, cell-based. The note with it: NCI-H2009, 120 h. The method in brief:
as §1

A further experiment deals with Calu-1. Put plainly: Antiproliferative against human Calu-1 cells after 5 days by Cell-Titer Glo assay. Format: functional, cell-based. The conditions noted are these: Calu-1, 120 h. Summed up: as §1
The next experiment relates to Calu-6. Put plainly: Antiproliferative against human Calu-6 cells after 5 days by Cell-Titer Glo assay. Format: functional, cell-based. The note with it: Calu-6, 120 h. Summed up: as §1
A further experiment has as its system NCI-H358. Nature of the experiment: Antiproliferative against human NCI-H358 cells after 5 days by Cell-Titer Glo assay. Format: functional, cell-based. The conditions noted are these: NCI-H358, 120 h. The method in brief:
as §1

Another experiment deals with NCI-H441. Put plainly: Antiproliferative against human NCI-H441 cells after 5 days by Cell-Titer Glo assay. It is filed as functional, cell-based. The conditions noted are these: NCI-H441, 120 h. The method in brief:
as §1

In another experiment the test system is PA-1. Put plainly: Antiproliferative against human PA-1 cells after 7 days by Cell-Titer Glo assay. Format: functional, cell-based. The conditions noted are these: PA-1, 168 h. Summed up:
as §1

The subject of a further experiment is G-401. Put plainly: Antiproliferative against human G-401 cells after 7 days by Cell-Titer Glo assay. Format: functional, cell-based. The conditions noted are these: G-401, 168 h. The method in brief: as §1
Experiment [3] addresses T1, Histone-lysine N-methyltransferase EHMT2 (Homo sapiens). Nature of the experiment: Inhibition of G9a in human PC-3 cells assessed as decrease in H3K9me2 levels after 72 hrs by Western blot analysis.

The term EC50 denotes the concentration needed to bring the measured effect to its halfway point. With `COc1cc2c(NC3CCN(C(C)C)CC3)nc(C3CCCCC3)nc2cc1OCCCN1CCCC1`, the inhibition result in experiment [1], in [2] and in experiment [3] was “Active” throughout. Also, the outcome in the experiment with MOLT-16 was Active. The EC50 amounted to 5.1 µM with RPMI-8226; 5.6 µM in the experiment on OPM-2; 3.9 µM with L-363; 4 µM with KMS-11; 1.1 µM in the experiment with Kasumi 1; 6.5 µM with HL-60. Further, the concentration giving a half-maximal response (EC50) in the experiment on NCI-H929 came out at 4.6 µM; in the experiment with MV4-11, 1.7 µM; in the experiment with HT-1080, 0.5 µM; with DU-145, 0.7 µM; in the experiment on LN-229 it was 0.5 µM; with LNCaP, 0.3 µM. For the same molecule, the EC50 is 0.6 µM in the experiment with SK-BR-3; 3.9 µM in the experiment on NCI-H2009; 1.3 µM in the experiment on Calu-1; 1.5 µM with Calu-6; 4.3 µM with NCI-H358; 8.7 µM in the experiment with NCI-H441. Moreover, the concentration for a half-maximal effect (EC50) stood at 0.2 µM in the experiment on PA-1 and 0.4 µM in the experiment with G-401.
As for `COc1cc2c(cc1OCCCN1CCCC1)N=C(N)C21CCC1`, the inhibition entry in experiment [1] was “inactive”. Besides, the inhibition entry in [2] is “Active”. Also, the outcome in the experiment on MOLT-16 was inactive. The 50% effective concentration (EC50) in the experiment on RPMI-8226, in the experiment with OPM-2, with L-363, in the experiment on KMS-11, in the experiment with Kasumi 1 and with HL-60 was above 10 µM each time. In addition, the concentration for a half-maximal effect (EC50) with NCI-H929, with MV4-11, in the experiment with HT-1080, in the experiment on DU-145, in the experiment with LN-229 and in the experiment on LNCaP was above 10 µM in each case. The 50% effective concentration (EC50) in the experiment on SK-BR-3, in the experiment on NCI-H2009, in the experiment with Calu-1, with Calu-6, in the experiment with NCI-H358 and in the experiment on NCI-H441 was above 10 µM throughout. The EC50 in the experiment on PA-1 and in the experiment with G-401 was above 10 µM throughout. The inhibition entry in experiment [3] is “Dose-Dependent Effect”.
